Screening data as filed in PubChem BioAssay.
Compounds with a hit are over-represented: about 2.8% of the library has one in this group of screens.
Mcl1 Noxa PPI: disrupts binding of human Mcl-1 to Noxa peptide. Q07820. TR-FRET Mcl-1/Noxa peptide binding, 2 h. inhibition, % at 21.7 µM. actives 1.5% (n = 220,000);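 active = compounds that cut the protein-peptide binding signal by more than 50% relative to plate controls in a single-dose test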;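 also: His-tagged Mcl-1 with rhodamine Noxa BH3 peptide and terbium anti-His antibody; 0% = Mcl-1 plus Noxa peptide wells and 100% = peptide-only wells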
Target sequence (Q07820 whole entry, looked up): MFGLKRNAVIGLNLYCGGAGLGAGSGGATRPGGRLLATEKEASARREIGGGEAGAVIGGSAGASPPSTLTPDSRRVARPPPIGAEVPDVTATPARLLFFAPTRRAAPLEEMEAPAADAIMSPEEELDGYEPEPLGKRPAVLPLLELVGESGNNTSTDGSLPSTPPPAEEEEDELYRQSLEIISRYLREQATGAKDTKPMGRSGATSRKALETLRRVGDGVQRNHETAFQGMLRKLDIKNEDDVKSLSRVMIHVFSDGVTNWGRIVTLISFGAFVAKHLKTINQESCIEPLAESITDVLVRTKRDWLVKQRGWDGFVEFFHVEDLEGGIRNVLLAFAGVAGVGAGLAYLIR
Calb biofilm kill: mixture kills Candida albicans biofilm cells; C. albicans biofilm persisters + clotrimazole, fluorescence viability; primary screen in compound mixtures of four per well; inhibition, % at 7.6 µM; actives 0.02% (n = 120,000); AID 1242;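 active = inhibition above 30.3% in the primary screen of four-compound pools, then above 30% when the compound was retested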;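 also: compounds exposed to preformed 24 h biofilms for 48 h; 0% = untreated biofilm control and 100% = clotrimazole plus chlorhexidine kill blank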
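Test system: C. albicans biofilms. Buffer or medium: RPMI/MOPS medium, pH 7.0. Timing: 48 h compound exposure at 37 °C. Technique: Alamar Blue fluorescence. Evaluation: percent inhibition of biofilm viability.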
Arbovirus inh: blocks arbovirus infection; inhibition, % at 10 µM; AID 1251; actives 0.37% (n = 200,000); arbovirus infection cell-based antiviral screen; in the data active = inhibition above about 30%
Calpain2 inh: calpain II (pig) inhibition. AID 1236. inhibition, % at 16 µM. actives 0.37% (n = 220,000). purified calpain II, fluorogenic peptide substrate, 30 min;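 active = inhibition above about 50%, limit read from the data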
Bim-Mcl-1: human Bim-Mcl-1 interaction inhibition | actives 0.1% (n = 190,000) | Q07820 | Bead-based flow cytometry, Bim peptide-Mcl-1 binding | AID 1009 | inhibition, % at 10 µM; in the data active = inhibition above about 40%;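 also: 0% = no compound tracer wells and 100% = peptide blocker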
Mcl1 Bid PPI: Mcl-1/Bid interaction inhibition | inhibition, % at 21.7 µM | TR-FRET Mcl-1/Bid-Dy647 peptide binding, 1536-well | actives 0.97% (n = 220,000) | Q07820 | AID 1021;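 active = compounds that cut the binding signal by more than half at the single screening dose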;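 also: His-tagged Mcl-1 with europium anti-His antibody binding Bid BH3 peptide; 0% = Mcl-1 plus peptide wells and 100% = peptide-only wells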
An asterisk follows results filed as active; . = no result shown.

SMILES	Mcl1 Noxa PPI	Calb biofilm kill	Arbovirus inh	Calpain2 inh	Bim-Mcl-1	Mcl1 Bid PPI
COc1ccc(C(=O)Nn2c(SCc3cccc([N+](=O)[O-])c3)nc3ccccc3c2=O)cc1	-9	0	3	-25	-3	-6
Clc1ccccc1OCCN1CCC(Cc2ccccc2)CC1	30	23	10	27	-3	63*
Cc1ccc(-c2nc3cnccn3c2Nc2ccccc2)o1	44	.	2	-326	-2	-20
CCOC(=O)N1CCN(C(=O)c2ccc(CS(=O)(=O)c3ccccc3OC)o2)CC1	59*	.	7	-6	2	-44
Fc1ccc(Nc2nc(-c3ccncc3)cs2)cc1	51*	11	18	-17	-2	-10
O=c1c(Cl)c2oc3ccccc3nc-2c2ccccc12	62*	12	-6	25	9	48
COc1ccc(Br)c(C(=O)N2CCN(S(=O)(=O)c3cccs3)CC2)c1	12	15	.	-12	.	-20
CCN1CCN(CCCNC(=O)C2c3ccccc3C(=O)N(c3ccc(OC)cc3)C2c2ccc(OC)cc2)CC1 (stereo not drawn)	-1	-11	3	26	-1	-27
COc1ccc(-c2csc3ncn(-c4ccccc4)c(=O)c23)cc1OC	6	27	-10	2	-5	-10
COc1ccc(C(=O)Nc2ccccc2C(=O)NC(Cc2ccc(O)cc2)C(=O)NNC(=O)c2ccc(C)cc2)cc1 (stereo not drawn)	-114	15	-4	-72	-1	57*
Cc1cccc(-n2cc(-c3ccc([N+](=O)[O-])cc3)[nH]c2=S)c1	52*	19	-8	16	-6	34
Cc1ccc2[nH]c3c(c2c1)CCN1C(=O)OC(C)(C)C31C (stereo not drawn)	68*	12	8	-10	-1	-19
Cc1ccc(-c2cc(-c3ccc4c(c3)OCO4)c(C#N)c(N)n2)o1	59*	.	0	-109	2	80*
O=C(NCCC1=CCCCC1)c1ccc2c(c1)N(Cc1ccccc1)C(=O)CS2	-8	.	0	60*	-5	4
CC1(C)CC(=O)C2=C(C1)N(c1ccc(F)cc1)C(=O)C2(NC(=O)c1ccccc1)C(F)(F)F (stereo not drawn)	-4	10	-3	-11	2	2
COCc1cc(/C=N\NC(=O)COc2ccccc2)ccc1OC	12	10	4	30	.	15
N#C/C(=C(O)\C=C\c1ccccc1)c1nc2ccccc2[nH]1	67*	27	.	-63	.	50
COc1ccc(CN2CCNC(=O)C2CC(=O)N2CCCCO2)c(OC)c1 (stereo not drawn)	-5	2	4	-16	-1	-39
CCCOc1ccc(C(=O)NCC(c2ccco2)N(C)C)cc1OC (stereo not drawn)	-11	19	-1	17	-5	95*
O=C1OCC2OC(O)C(O)C(O)C2OC(=O)c2cc(O)c(O)c(O)c2-c2c(O)c(O)c3oc(=O)c4c(c(O)c(O)c5oc(=O)c2c3c54)-c2c1cc(O)c(O)c2O (stereo not drawn)	105*	9	.	39	.	-10
Cc1noc(C)c1COC(=O)c1cnc(Cl)c(Cl)c1	-11	13	-8	-17	1	-12
Cc1ccc(N2CC(C(=O)Nc3ccc(S(=O)(=O)Nc4nccc(C)n4)cc3)CC2=O)cc1 (stereo not drawn)	-3	4	-6	-7	-1	-27
CCOC(=O)/C(=N\Nc1ccc(Br)cc1)N1CC(C)OC(C)C1 (stereo not drawn)	3	17	.	-3	.	-59
CN1CCN(C(=S)NC(CC(=O)c2ccccc2)c2ccccc2)CC1 (stereo not drawn)	15	8	.	-17	.	-114
O=C(CN1CCN(C2CCCCC2)CC1)NCCC1=CCCCC1	33	.	-8	-10	3	51*
SMILES	Mcl1 Noxa PPI	Calb biofilm kill	Arbovirus inh	Calpain2 inh	Bim-Mcl-1	Mcl1 Bid PPI
O=C(/C=C/c1ccc2c(c1)OCCCO2)c1ccc2ccccc2c1O	16	12	32*	0	0	-1
O=C1CCCC2=C1C(c1cccs1)Nc1ccc3ncccc3c12 (stereo not drawn)	13	.	-16	-26	1	-22
N#C/C(=C\c1ccc(/C=C(/C#N)c2nn(CCO)c(N)c2C#N)cc1)c1nn(CCO)c(N)c1C#N	58*	25	1	24	0	62*
Cc1cc(NS(=O)(=O)c2ccc(Nc3nc(-c4sc(C)nc4C)cs3)cc2)no1	5	.	5	-17	1	-14
CCN(CC)c1ccc(-c2n[nH]c(=S)n2-c2ccccc2)cc1	22	10	-17	-83	-7	-50
Cn1cc2cc(NC(N)=S)ccc2n1	11	14	2	-24	-3	-28
O=C(Cc1cccs1)N/N=C/C=C/c1ccco1	70*	9	6	-51	-3	-30
COc1cnn(-c2ccc(Br)cc2)c(=O)c1SCc1ccccc1	76*	11	8	4	-4	-29
Cc1ccc(-c2nnc(CCC(=O)NCC3C4CC5CC(C4)CC3C5)o2)s1 (stereo not drawn)	4	15	11	-3	-5	-11
Cc1ccc(C)c(NC(=O)CS(=O)(=O)c2cccc3nsnc23)c1	-1	5	8	-25	-1	-20
NC(=O)c1cnn(C2CCS(=O)(=O)C2)c1 (stereo not drawn)	4	19	3	-26	-3	-8
CC(/C=N/n1c(-c2ccc(Cl)cc2)n[nH]c1=S)=C\c1ccco1	64*	7	-1	-5	-3	24
O=C1C(C=NCc2ccncc2)=C(O)c2ccccc21	17	.	2	-52	0	96*
Cc1[nH]n(C)c(=O)c1C(=O)c1c(-c2ccccc2Cl)noc1C	10	9	.	-21	.	2
Cc1nn(-c2ccccc2)c2c1C(c1ccncc1)C(C#N)=C(N)O2 (stereo not drawn)	16	.	-5	-34	0	-32
CCN1C(=O)/C(=C\c2ccc(-c3ccc([N+](=O)[O-])cc3OC)o2)SC1=Nc1cccc(C(=O)O)c1	98*	17	3	28	-6	70*
Clc1ccc(OCCOCCN2CCCCC2)c(Br)c1	34	.	-16	10	0	62*
Oc1ccc(N=Nc2cccc(Cl)c2)cc1C=Nc1ccc(N2CCOCC2)cc1	86*	19	-12	30	0	56*
CC(=O)Nc1ccc(S(=O)(=O)NC2(C(F)(F)F)C(=O)Nc3c2c(=O)n(C)c(=O)n3C)cc1 (stereo not drawn)	52*	.	5	-18	0	-129
O=[N+]([O-])c1ccc(-c2n(-c3ccccn3)c3ccccc3[n+]2-c2ccccn2)cc1	-15	18	.	-6	.	-1
O=C(C[n+]1cc(-c2ccccc2)n2c1CCC2)N1c2ccccc2Sc2ccccc21	7	17	-17	-1	-3	90*
O=C(O)c1cc(-c2ccc(/C=C3\NC(=O)N(c4ccccc4)C3=O)o2)ccc1Cl	73*	13	.	-11	.	-14
Cc1ccc(OCC(=O)N/N=C/C=C/c2ccco2)cc1C	16	15	-10	26	-4	-44
O=C(O)c1cc(-c2ccc(/C=C3\NC(=O)N(c4ccc(Cl)cc4)C3=O)o2)ccc1Cl	48	6	58*	-41	2	-14
O=C(CSc1n[nH]c(=O)n1Cc1ccco1)Nc1ccccc1Cl	-12	4	.	5	.	-19
CC(C)CCN1CCN(Cc2cnc(N3CCCC3)s2)CC1CCO (stereo not drawn)	4	15	2	9	-1	-45
